Reference: article PMC11421684 (Food and chemical toxicology : an international journal …, 2014)
“And” between values parts separate entries of the source, which are not always exact repeats. Equal entries are not always repeated.

Assays:
[1] = Body weight and organ weights standardized to body weight; format: in vivo, rat; conditions: for GD20 Body weight (g ± SEM) / Heart weight standardized to body weight (% ± SEM) / Left kidney weight standardized to body weight (% ± SEM) / Liver weight standardized to body weight (% ± SEM) / Right kidney weight standardized to body weight (% ± SEM) / Spleen weight standardized to body weight (% ± SEM) / Paired kidney weight standardized to body weight (% ± SEM): 1000 mg/kg BW/day; for Paired kidney weight standardized to body weight (% ± SEM): group mean, 1000 mg/kg/day
[2] = Formalin, ethanol and freezing effects on renal crystals; parameters: species or system rat
Summary of the method: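 Fresh kidney wet-mounts with crystal rank 4–5 were flooded with 10% neutral buffered formalin and photographed repeatedly. Times were 0, 1, 2, 3 and 24 h for melamine-exposed kidney and 0, 10, 20, 30 min and 1 h for cyanuric acid-exposed kidney. Sections in 100% ethanol were checked daily for up to 6 days. Frozen tissue, either freeze–thawed or held at −70 °C, was cut into 6 μm cryosections, unstained or unfixed H&E.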

[3] = oral, female rats; ref Jacob et al., 2012; cited from earlier work
[4] = test system: kidney; test: Kidney wet-mount analysis for renal crystals; format: in vivo, rat; conditions: pregnant and non-pregnant combined, wet-mount
Summary of the method: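 After 10 days of gavage at 1000 mg/kg BW/day, a thin fresh renal slice spanning cortex and medulla was weighed. It was compressed between two slides with a coverslip and examined fresh by light microscopy. Crystals were ranked on a subjective 0–5 scale; some views used polarised light.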

[5] = test system: pregnant rats; test: Reproductive indices at necropsy; format: in vivo, rat
Summary of the method: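 Time-pregnant rats were gavaged daily for 10 days from GD10 with 1% CMC-Na or 1000 mg/kg BW/day test compound. At necropsy the gravid uterus was removed whole and weighed, and corpora lutea, implants, and early and late deaths were recorded. Groups were compared against both control and the other triazine group.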

[6] = Amniotic fluid triazine analysis by LC-MS/MS; format: in vivo, rat; conditions: pregnant female rats, pooled by dam; label = dose group; LOD 0.4 μg/mL
Summary of the method: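 Amniotic fluid came from GD20 dams gavaged for 10 days with vehicle or 1000 mg/kg BW/day test compound. Melamine and cyanuric acid were measured by a previously published LC-MS/MS method, validated with pre-spiked amniotic fluid. Serum-to-amniotic fluid Pearson correlations were run only on rats with both samples (p ≤ 0.05).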

[7] = test system: rats; test: Clinical observations and survival; format: in vivo, rat; conditions: pregnant and non-pregnant rats; 1000 mg/kg BW/day
Summary of the method: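 Female rats, time-pregnant or non-pregnant, were weight-stratified and randomised from GD10. They were gavaged each morning for 10 days with 1% CMC-Na vehicle or 1000 mg/kg BW/day test compound at 1 mL/100 g (n = 11/group; pregnant high-triazine group n = 13). Observations were made at least twice on day 1, then at least daily, covering skin, fur, eyes, mucosa, autonomic/CNS signs and behaviour. Animals removed early were counted as deaths.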

[8] = Serum triazine analysis by LC-MS/MS; format: in vivo; conditions: pregnant female rats, individual rat; label = dose group; LOD 0.4 μg/mL
Summary of the method: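 Serum was collected from each rat after 10 daily gavages of 1000 mg/kg BW/day test compound or vehicle. Melamine and cyanuric acid were quantified by a previously published LC-MS/MS method, validated with pre-spiked serum samples at several fortification levels. Natural-log serum concentrations were compared between pregnant and non-pregnant rats by two-sided t-test (p ≤ 0.05).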

[9] = Serum chemistry, renal function; format: in vivo, rat; conditions: for Blood urea nitrogen (mean ± SEM) / Creatinine (mean ± SEM) / Uric acid (mean ± SEM): serum
Summary of the method: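 Serum was taken from pregnant and non-pregnant rats after 10 days of gavage with vehicle or 1000 mg/kg BW/day test compound. Samples were brought to room temperature. BUN, creatinine and uric acid were measured on a benchtop veterinary chemistry analyser. Results were compared with control and the other treated group.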

[10] = test system: fetuses; test: Fetal data; format: in vivo, rat; conditions: dams, 1000 mg/kg BW/day, GD20
Summary of the method: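 Dams were dosed by gavage (1000 mg/kg BW/day or 1% CMC-Na vehicle) for 10 days from GD10. At GD20 necropsy, the gravid uterus was removed whole and weighed. Each viable fetus was recorded for uterine position, sex, weight, crown-rump length and external abnormalities. Runts were defined as below 70% of the control litter average weight by gender.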

[11] = Weight gains, feed and water consumption of gavaged rats; format: in vivo, rat; conditions: for Total feed consumption (g ± SEM) / Total water consumption (g ± SEM): 1000 mg/kg BW/day
Summary of the method: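 Rats were housed singly at 18–26 °C, 40–70% RH and 12 h light/dark, with feed and water ad libitum. They were gavaged for 10 days from GD10 with vehicle (1% CMC-Na) or 1000 mg/kg BW/day test compound. Fluid intake was measured every 3 days and feed every 7 days. For dams, adjusted gain = GD20 body weight minus gravid uterus weight and GD10 weight.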

[12] = test system: kidney and bladder; test: Histopathology of kidney and bladder; format: in vivo, rat
[13] = dams, 1000 mg/kg BW/day, necropsy GD20
[14] = not pregnant rats, 1000 mg/kg BW/day
[15] = pregnant and non-pregnant pooled
[16] = pregnant rats, 1000 mg/kg BW/day

SMILES: Oc1nc(O)nc(O)n1 [CYA, cyanuric acid]
- GD20 Body weight (g ± SEM) ([1]; not pregnant rats): 234.3 ± 4.5 g
- Heart weight standardized to body weight (% ± SEM) ([1]; not pregnant rats): 0.38 ± 0.01%
- Left kidney weight standardized to body weight (% ± SEM) ([1]; not pregnant rats): 0.43 ± 0.02%
- Liver weight standardized to body weight (% ± SEM) ([1]; not pregnant rats): 3.48 ± 0.07 %
- Right kidney weight standardized to body weight (% ± SEM) ([1]; not pregnant rats): 0.45 ± 0.03%
- Spleen weight standardized to body weight (% ± SEM) ([1]; not pregnant rats): 0.23 ± 0.02%
- Paired kidney weight standardized to body weight (% ± SEM) ([1]; not pregnant rats): 0.88% and 0.88 ± 0.05%
- GD20 Body weight (g ± SEM) ([1]; pregnant rats): 351.3 ± 6.1 g
- Heart weight standardized to body weight (% ± SEM) ([1]; pregnant rats): 0.30 ± 0.01%
- Left kidney weight standardized to body weight (% ± SEM) ([1]; pregnant rats): 0.28 ± 0.02%
- Liver weight standardized to body weight (% ± SEM) ([1]; pregnant rats): 3.58 ± 0.09%
- Right kidney weight standardized to body weight (% ± SEM) ([1]; pregnant rats): 0.30 ± 0.01%
- Spleen weight standardized to body weight (% ± SEM) ([1]; pregnant rats): 0.17 ± 0.01%
- Paired kidney weight standardized to body weight (% ± SEM) ([1]; pregnant rats): 0.58% and 0.58 ± 0.03%
- Standardized paired kidney weight of individual rats with renal crystals ([1]; two non-pregnant rats with crystals, both the same value): 1.22%
- Standardized paired kidney weight of individual rats with renal crystals ([1]; two pregnant rats with crystals): 0.74% and 0.77%
- Stability of crystals to freeze–thaw cycles ([2]; frozen kidney tissue, CYA stable if held at −70 °C): dissolved
- Time at which almost all crystals were gone in formalin ([2]; kidney wet-mount sections): 30 min
- Area under the curve (AUC) [3]: 1375 ng·h/mL
- Half-life [3]: 59.4 min
- Treated rats that developed renal crystals (percent) ([4]; MEL n = 24, CYA n = 22): 18%
- Number of treated rats that developed renal crystals ([4]; MEL of 24, CYA of 22): 4
- Effect on reproductive indices compared with controls ([5]; 1000 mg/kg BW/day): did not appear to have an effect
- No. corpea lutea (mean ± SEM) ([5]; dams, 1000 mg/kg BW/day gavage GD10-20, necropsy GD20): 15.1 ± 0.5
- Early and late deaths (mean% of implants ± SEM) [5, 13]: 3.4 ± 1.6 % of implants
- Early deaths (mean% of implants ± SEM) [5, 13]: 1.3 ± 0.9 % of implants
- Implant efficiency (mean% ± SEM) [5, 13]: 90.7 ± 3.0%
- Late deaths (mean% of implants ± SEM) [5, 13]: 2.0 ± 1.6 % of implants
- No. fetuses alive (mean ± SEM) [5, 13]: 13.2 ± 0.6
- No. implants (mean ± SEM) [5, 13]: 13.6 ± 0.5
- Percent alive both genders (mean% ± SEM) [5, 13]: 96.7 ± 1.6%
- Percent live females (mean% ± SEM) [5, 13]: 40.7 ± 3.8%
- MEL concentration, Amniotic Fluid [6]: <LOD
- Maternal health during 10 day dosing period [7]: no treatment related health effects
- MEL concentration, Serum [8]: <LOD
- Effect on uric acid serum levels versus control rats ([9]; 1000 mg/kg BW/day): did not appear to have an effect
- Mean BUN of treated rats with renal crystals ([9]; 4 rats (2 pregnant and 2 non-pregnant)): 31 mg/dL
- Blood urea nitrogen (mean ± SEM) [9, 14]: 17.82 ± 2.33 mg/dL
- Creatinine (mean ± SEM) [9, 14]: 0.59 ± 0.07 mg/dL
- Uric acid (mean ± SEM) [9, 14]: 5.26 ± 0.27^& mg/dL
- Mean BUN of the other treated rats (without crystals) [9, 15]: 15 mg/dL
- Mean creatinine of treated rats with crystals [9, 15]: 1.1 mg/dL
- Mean creatinine of treated rats without crystals [9, 15]: 0.5 mg/dL
- Blood urea nitrogen (mean ± SEM) [9, 16]: 17.45 ± 2.26 mg/dL
- Creatinine (mean ± SEM) [9, 16]: 0.59 ± 0.07 mg/dL
- Uric acid (mean ± SEM) [9, 16]: 3.37 ± 0.28 mg/dL
- Average crown rump length (mean cm ± SEM) [10]: 4.10 ± 0.02 cm
- Average fetal body weight (g ± SEM) [10]: 4.06 ± 0.05 g
- Litter size (mean ± SEM) [10]: 13.2 ± 0.6
- Total feed consumption (g ± SEM) ([11]; not pregnant rats): 158.6 ± 8.8 g
- Total water consumption (g ± SEM) ([11]; not pregnant rats): 264 ± 21.2 g
- Total bw gain (g ± SEM) ([11]; not pregnant rats, 1000 mg/kg BW/day gavage 10 days, brackets indicate negative): 16.0 ± 4.1 g
- Total feed consumption (g ± SEM) ([11]; pregnant rats): 220.1 ± 5.4 g
- Total water consumption (g ± SEM) ([11]; pregnant rats): 353.6 ± 17.5 g
- Total bw gain (g ± SEM) ([11]; pregnant rats, 1000 mg/kg BW/day gavage GD10-20): 94.2 ± 3.3 g
- Number of rats with epithelial necrosis in the bladder ([12]; MEL: pregnant rats, minimal to marked, CYA: 1 pregnant, 2 non-pregnant, mild): Three
- Number of rats with tubular dilation and necrosis ([12]; kidney, H&E, of 22 treated rats): 5
